This sample holds only a part of the variants without activity.
B1: tRNA (parent)
chain: GUUCCGUUGGCGUAAUGGUAACGCGUCUCCCUCCUAAGGAGAAGACUGCGGGUUCGAGUCCCGUACGGAACG

Variants of: B1
Assay: yeast fitness relative to wild type (ratio to wild type); higher = fitter; tRNA-Arg(CCU), competitive growth, 37 C, YPD
In short: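 Start and end populations of a pooled competition were compared by 100-nucleotide paired-end sequencing of gene amplicons. The Saccharomyces cerevisiae strains carried tRNA-Arg(CCU) gene variants at the native genomic locus, synthesised with a 3% per-site mutation rate at 69 sites, and competed in YPD at 37°C for 24 hours in six parallel replicates. Darwinian fitness relative to wild type was based on the change in genotype frequencies. Genotypes required ≥ 100 starting reads, and estimates < 0.5 were set to 0.5.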

Variant	yeast fitness
GUUCCGUUGGCGUAAUGGUAACGCCUCUGCCUCCUAAGGAAAAGACUGUGGGUUCGAGUCCCGUGUGGAACG [G25C C29G G41A C49U A65G C66U]	0.583
GUUCCGUUGGCGUAAUGGUAACGCCUCUCGCUCCUUAGGAGAAGAUUGCGGGUUCGAGUCCCGUGCGGAACG [G25C C30G A36U C46U A65G]	≤ 0.5
GUUCCGUUGGCGUAAUGGUAACGCCUCUCCUACCUAAGGAGAAGACUGCGGGUUAGAGUCCCGUACGGUACG [G25C C31U U32A C55A A69U]	≤ 0.5
GUUCCGUUGGCGUAAUGGUAACGCCUCUCCCUCGUAAGUAGAAGACGGCGGGUUCGAGUCCCGUACGGAACG [G25C C34G G39U U47G]	≤ 0.5
GUUCCGUUGGCGUAAUGGUAACGCCUCUCCAUCCUAAGGAGAUGACUGCGGGUACGAGUCCCGUACGGAACG [G25C C31A A43U U54A]	≤ 0.5
GUUCCGUUGGCGUAAUGGUAACGCCUCUCCUACCUAAGGAGAAGAUUGCGGGUUCGAGUCCCGUACGGAACG [G25C C31U U32A C46U]	≤ 0.5
GUUCCGUUGGCGUAAUGGUAACGCCUCUCCCUCCUAAGGAGAAGACUGUGAGUUCGGGUCCCGUACGGAACG [G25C C49U G51A A57G]	≤ 0.5
GUUCCGUUGGCGUAAUGGUAACGCCUCUCCCUGCUAAGGAGAAGACUGCCGGUCCGAGUCCCGUACGGAACG [G25C C33G G50C U54C]	≤ 0.5
GUUCCGUUGGCGUAAUGGUAACGCCUCUCCCUCCUAAGGAGAAGACUGCGGGUUAGAGUCCCGUACGGAACG [G25C C55A]	0.68
GUUCCGUUGGCGUAAUGGUAACGCCUCUCCCUCCUAAGGAGAAGACUGCGGGUUGGAGUCCCGUACGGAACG [G25C C55G]	≤ 0.5
GUUCCGUUGGCGUAAUGGUAACGCCUCUCCCUCUUAAGGAGAAGACUGCGGGUUCGAGUCCCGUAUGGAACG [G25C C34U C66U]	≤ 0.5
GUUCCGUUGGCGUAAUGGUAACGCCUCUCCUACCUAAGGAGAAGACUGUGGGUUCGAGUCCCGUACGGAACG [G25C C31U U32A C49U]	≤ 0.5
GUUCCGUUGGCGUAAUGGUAACGCCUCUCCCUCCUAAGGAGAAGAAUGCCGGUUCGAGUCCCGUACGGAACG [G25C C46A G50C]	0.618
GUUCCGUUGGCGUAAUGGUAACGCCUCUCCCUCCUAAGGAGAAGACUGCGGGUUUGUGUCCCGUACGGAACG [G25C C55U A57U]	0.551
GUUCCGUUGGCGUAAUGGUAACGCCUCUUCCUUCUAAGGGGAAGACUGCGGAUUCGAGCCCCGUUCGGAACG [G25C C29U C33U A40G G52A U59C A65U]	≤ 0.5
GUUCCGUUGGCGUAAUGGUAACGCCUCUACCUCCUAAGGAGAAGACUGCGGGUUCGAGUCCCGUACGGAACG [G25C C29A]	0.696
GUUCCGUUGGCGUAAUGGUAACGCCUCUCCCUCCUAAGGAGAAGACUGUGAGUUCGAGUACCGUACGGAGCG [G25C C49U G51A C60A A70G]	≤ 0.5
GUUCCGUUGGCGUAAUGGUAACGCCUCUGCCUUCUAAGUAGAAGACUGCGGGUUCGAGUCCCGUACGGAACG [G25C C29G C33U G39U]	≤ 0.5
GUUCCGUUGGCGUAAUGGUAACGCCUCUCCCUCCUAAGGAGAAGAUUGCAGGUUCGAGUCCCGUACGGAACG [G25C C46U G50A]	0.889

Variant	yeast fitness
GUUCCGUUGGCGUAAUGGUAACGCCUCUCCCUCCUAAGGAGAAGACUGUGGGUUCGAGUCCGGUAUGGAACG [G25C C49U C62G C66U]	0.539
GUUCCGUUGGCGUAAUGGUAACGCCUCUCCCUCCUAAGGAGAAGACUGCGGGUUCGAGUACCGUACCGAACG [G25C C60A G67C]	≤ 0.5
GUUCCGUUGGCGUAAUGGUAACGCCUCUCCCUCCUAAGGAGAAGACUGCGGGUUCGAGUCGCGUACCGAACG [G25C C61G G67C]	0.527
GUUCCGUUGGCGUAAUGGUAACGCCUCUCCGUCGUAAGGAGAAGACUGCGGGUUCGAGUCUCGUACGGAACG [G25C C31G C34G C61U]	≤ 0.5
GUUCCGUUGGCGUAAUGGUAACGCCUCUCCCUACUAAGGAGAAGCAUGCGGGUUCGAGUCCCGUACGGAACG [G25C C33A A45C C46A]	0.518
GUUCCGUUGGCGUAAUGGUAACGCCUCUCCUACCUAAGGAGAAGACUGGGGGUUCGAGUUCCGUACGGAACG [G25C C31U U32A C49G C60U]	≤ 0.5
GUUCCGUUGGCGUAAUGGUAACGCCUCUCCCUCUUAAGGAAAAGACUGGGGGUUCGAGUCCCGUACGGAACG [G25C C34U G41A C49G]	0.54
GUUCCGUUGGCGUAAUGGUAACGCCUCUCCAUCCUAAGGAGAAGACUACGGGUUCGAGUCACGUGCGGAACG [G25C C31A G48A C61A A65G]	0.558
GUUCCGUUGGCGUAAUGGUAACGCCUCUGCCUCCUAAGGAAAAGACUGUGGGUUCGAGUCCCAUGUGGAACG [G25C C29G G41A C49U G63A A65G C66U]	≤ 0.5
GUUCCGUUGGCGUAAUGGUAACGCCUCUCCGUCCUAAGGAGGAGACUGCGGGUGCGAGUCCCGUACGGAACG [G25C C31G A42G U54G]	≤ 0.5
GUUCCGUUGGCGUAAUGGUAACGCCUCUCUCUCCUAAGGAGAAGACUGCGGGUCCGAGUCCCGUACGGAACG [G25C C30U U54C]	≤ 0.5
GUUCCGUUGGCGUAAUGGUAACGCCUCUCCCUCGUAAGGAGAAGACUGCGGGUUCGAGUCUCGUAGGGAACG [G25C C34G C61U C66G]	≤ 0.5
GUUCCGUUGGCGUAAUGGUAACGCCUCUCCCUCAUAAGGAGAAGAUUGCGGGUUCGAGUCCCGUACGGAACG [G25C C34A C46U]	0.555
GUUCCGUUGGCGUAAUGGUAACGCCUCUGCCUCCUAAGGAGAAGAGUGCGCGUUCGAGUCCCGUACGGAACG [G25C C29G C46G G51C]	≤ 0.5
GUUCCGUUGGCGUAAUGGUAACGCCUCUCCAUCCUACGGAGAAGACCGCGGGUUCGAGUCUCGUACGGAACG [G25C C31A A37C U47C C61U]	0.702
GUUCCGUUGGCGUAAUGGUAACGCCUCUCCCUCAUAAGGAGAAGACUGCGGGUUCGAGUCCCGUACGGAACG [G25C C34A]	0.625
GUUCCGUUGGCGUAAUGGUAACGCCUCUCCCUCAUAAGGAGAAGACUGCGGGUUCGAGUCCCGUAUGGAACG [G25C C34A C66U]	0.54
GUUCCGUUGGCGUAAUGGUAACGCCUCUCCCUCCUAAGGAGAAGAGUGCGGGGUCGAGUCCCGUAAGGAACG [G25C C46G U53G C66A]	0.81
